According to paper PMC8239543 (Clinical and Translational Science, 2021):
pEC50: −log10 of the molar value. Where two headings read alike, the source gives them in different places.

Key:
[1] = format: in vivo, human; conditions: for AUC(0-t) / Tmax / half-life / Cmax: male, human, plasma, 600 mg; for AUC(0-t) / Tmax / half-life: oral; for AUC(0-t): AUC4h; for Cmax: po, 600 mg camostat mesylate oral
Method in brief: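 Night doses were fasted. Cohort 1 took daytime doses after a meal, except a fasted day-1 morning dose. Cohort 2 dosed 30 min premeal on day 1, then 1 h premeal. Plasma GBPA was measured by LC-MS/MS and analysed noncompartmentally. Food ratios came from a mixed-effects model on ln Cmax and AUC24h.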

Population PK = assay: Population PK; parameters: species or system human; conditions: for Food effect against fasted on KA: covariate multiplier
Method in brief: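 Plasma GBPA came from 14 multiple-dose subjects (372 points) and 10 earlier single-dose fasted subjects (47 points). Modelling used NONMEM with FOCE and interaction. Doses were converted to GBPA equivalents by molecular-weight ratio. One- and two-compartment models with first-order absorption and linear elimination were tested, with additive, proportional or combined residual error. Between-subject variability and interoccasion variability were log-normal, and food condition was tested as a covariate.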

SARS‐Cov‐2 infection = conditions: read-out: EC50 value of GBPA that inhibited SARS-CoV-2 infection; cited from earlier work
[2] = Phase I safety and tolerability assessment; format: in vivo, human; conditions: for safety and tolerability: multiple administration, healthy adults
Method in brief: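 Healthy Japanese men took 600 mg orally four times daily on day 1 and days 3–9. Monitoring throughout covered symptoms, physical examination, and supine blood pressure and pulse. It also covered temperature, oxygen saturation, weight, hematology, biochemistry, coagulation and spot urinalysis. ECGs were 12-lead plus monitor, and adverse events were recorded.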

[3] = Solubility / Biopharmaceutics Classification System class; format: physicochemical; conditions: inferred from solubility and structure-suggested poor permeability
[4] = in vivo
[5] = cited from earlier work
[6] = cited from earlier work; remark: listed apart in the source
TMPRSS2 = conditions: cited from earlier work
[7] = tested on: SARS‐CoV‐2 infection of a cell line derived from human airway epithelial cells (Calu‐3); conditions: cited from earlier work
[8] = cited from earlier work; remark: listed apart in the source
[9] = Cohort 2, Day 1, 30 min before a meal
[10] = Cohort 2, Day 3, 1 h before a meal
[11] = Cohort 2, Day 9, 1 h before a meal
[12] = Cohort 1, Day 1, Fasted, mean (SD)
[13] = Cohort 1, Day 3, Fed, mean (SD)
[14] = Cohort 1, Day 9, Fed, mean (SD)
[15] = Cohort 2, Day 1, 30 min before a meal, mean (SD)
[16] = Cohort 2, Day 3, 1 h before a meal, mean (SD)
[17] = Cohort 2, Day 9, 1 h before a meal, mean (SD)

## N=C(N)Nc1ccc(C(=O)Oc2ccc(CC(=O)O)cc2)cc1 [GBPA, 4‐(4‐guanidinobenzoyloxy)phenylacetic acid]
[1]; 1 h before a meal
  exposure of GBPA compared with the fasted state: no significant difference
[1]; Cohort 1, Day 3, Fed
  AUC4h against fasted, geometric mean ratio (95% confidence interval): 0.31 (0.23, 0.43)
  Cmax against fasted, geometric mean ratio (95% confidence interval): 0.28 (0.18, 0.42)
[1]; Cohort 1, Day 9, Fed
  AUC4h against fasted, geometric mean ratio (95% confidence interval): 0.30 (0.21, 0.43)
  Cmax against fasted, geometric mean ratio (95% confidence interval): 0.27 (0.17, 0.42)
[1]; [9]
  AUC4h against fasted, geometric mean ratio (95% confidence interval): 0.43 (0.29, 0.64)
  Cmax against fasted, geometric mean ratio (95% confidence interval): 0.50 (0.31, 0.86)
[1]; [10]
  AUC4h against fasted, geometric mean ratio (95% confidence interval): 0.53 (0.31, 0.91)
  Cmax against fasted, geometric mean ratio (95% confidence interval): 0.57 (0.30, 1.08)
[1]; [11]
  AUC4h against fasted, geometric mean ratio (95% confidence interval): 0.79 (0.46, 1.37)
  Cmax against fasted, geometric mean ratio (95% confidence interval): 0.95 (0.51, 1.75)
[1]; administered after a meal and at 30 min before a meal
  Cmax and AUC relative to values under fasted conditions: not more than 50%
[1]; after a meal and 30 min before a meal
  exposure of GBPA compared with the fasted state: significantly lower
[1]; [12]
  AUC(0-t): 683 ng·h/mL
  Cmax: 371 ng/mL
[1]; [13]
  AUC(0-t): 206 ng·h/mL
  Cmax: 95.8 ng/mL
[1]; [14]
  AUC(0-t): 194 ng·h/mL
  Cmax: 93.5 ng/mL
[1]; [15]
  AUC(0-t): 227 ng·h/mL
  Cmax: 177 ng/mL
[1]; [16]
  AUC(0-t): 366 ng·h/mL
  Cmax: 218 ng/mL
[1]; [17]
  AUC(0-t): 556 ng·h/mL
  Cmax: 367 ng/mL
[1]; Tmax, Cohort 1, Day 1, Fasted, median (range)
  Tmax: 1 h
[1]; Tmax, Cohort 1, Day 3, Fed, median (range)
  Tmax: 2 h
[1]; Tmax, Cohort 1, Day 9, Fed, median (range)
  Tmax: 2 h
[1]; Tmax, Cohort 2, Day 1, 30 min before a meal, median (range)
  Tmax: 1 h
[1]; Tmax, Cohort 2, Day 3, 1 h before a meal, median (range)
  Tmax: 1 h
[1]; Tmax, Cohort 2, Day 9, 1 h before a meal, median (range)
  Tmax: 1 h
[1]; half-life, plasma GBPA elimination
  half-life: < 2 h
[1]; median Tmax, fasted conditions, 30 min before a meal, and 1 h before a meal
  Tmax: 1 h
[1]; median Tmax, fed conditions
  Tmax: 2 h
[1]; t1/2, Cohort 1, Day 1, Fasted, mean (SD), n = 6
  half-life: 1.58 h
[1]; t1/2, Cohort 1, Day 3, Fed, mean, n = 2
  half-life: 1.33 h
[1]; t1/2, Cohort 1, Day 9, Fed, mean (SD), n = 3
  half-life: 1.16 h
[1]; t1/2, Cohort 2, Day 1, 30 min before a meal, mean (SD)
  half-life: 1.35 h
[1]; t1/2, Cohort 2, Day 3, 1 h before a meal, mean (SD), n = 6
  half-life: 1.05 h
[1]; t1/2, Cohort 2, Day 9, 1 h before a meal, mean (SD)
  half-life: 0.962 h
Population PK; 30 min before a meal, FIXED
  Food effect against fasted on KA: 1.0 FIXED
Population PK; 1 h before a meal, FIXED
  Food effect against fasted on KA: 1.0 FIXED
Population PK; Fed
  Food effect against fasted on KA: 0.0807
Population PK; PopPK fixed effect estimate
  Absorption rate constant (KA): 5.91 h⁻¹
  Lag time: 0.319 h
Population PK; interoccasion variability
  IOV on FA: 35.8 % CV
  IOV on KA: 105 % CV
Population PK; intra-subject variability
  Proportional residual error: 0.39 % CV
Population PK; male, human, plasma, oral
  Vd/F: 904 L
  clearance: 11300 mL/min
SARS‐Cov‐2 infection
  pEC50: 6.75

## CN(C)C(=O)COC(=O)Cc1ccc(OC(=O)c2ccc(NC(=N)N)cc2)cc1.CS(=O)(=O)O [camostat mesylate, dimethylcarbamoylmethyl 4‐(4‐guanidinobenzoyloxy)phenylacetate monomethanesulfonate]
[2]; 600 mg q.i.d.
  findings in safety laboratory values, vital signs, or ECG parameters: no clinically significant findings
  serious adverse events or deaths: no serious adverse events or deaths
  safety and tolerability: no safety concerns were raised
[2]; 600 mg q.i.d., listed as Camostat mesylate
  safety and tolerability: safe and tolerated
[2]; all subjects
  QTcF change from baseline: ≤ 60 ms
[2]; any postbaseline visit, all subjects
  QTcF interval: ≤ 480 ms
[3]
  Biopharmaceutics Classification System class: class 3
[4]
  human equivalent dose converted from the dog NOAEL: 3333 mg
[5]
  presence in plasma after oral administration: not detectable
[6]
  half-life in human plasma: ≤ 1 min
TMPRSS2
  TMPRSS2 inhibition: inhibited
[7]
  SARS-CoV-2 infection of Calu-3 cells: prevented
[8]
  solubility: soluble
